From ChEMBL document CHEMBL3875197, “Design, synthesis and pharmacological evaluation of 4-hydroxyphenylglycine and 4-hydroxyphenylglycinol derivatives as GPR88 agonists” (Bioorg Med Chem, 2017) come the findings set out here.

Active and inactive are the calls of the source. The rule behind the calls is not given here.

The target in one experiment is T1, G protein-coupled receptor 88 (Homo sapiens, UniProt Q9GZN0). Nature of the experiment: Agonist activity at PPLS-HA-tagged-GPR88 (unknown origin) expressed in CHO cells assessed as inhibition of forskolin-stimulated cAMP production measured after 30 mins by TR-FRET assay. Format: functional, cell-based. In general terms: Cyclic AMP is a second messenger, typically raised through Gs and lowered through Gi signalling.
T1 sequence (Q9GZN0 whole entry): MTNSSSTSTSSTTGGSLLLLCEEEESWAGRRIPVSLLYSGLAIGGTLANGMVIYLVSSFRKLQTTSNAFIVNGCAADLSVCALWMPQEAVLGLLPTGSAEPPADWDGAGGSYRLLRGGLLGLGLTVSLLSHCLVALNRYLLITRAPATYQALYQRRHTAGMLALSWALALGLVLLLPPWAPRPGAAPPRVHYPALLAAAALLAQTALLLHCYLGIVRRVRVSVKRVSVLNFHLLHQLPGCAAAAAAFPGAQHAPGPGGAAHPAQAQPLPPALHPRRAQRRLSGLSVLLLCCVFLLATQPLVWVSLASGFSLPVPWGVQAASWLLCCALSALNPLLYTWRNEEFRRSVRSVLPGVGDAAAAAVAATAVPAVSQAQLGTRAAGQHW
In general, EC50 refers to the concentration giving half of the maximal effect. Consider `CCCC(C)COc1ccc([C@H](CO)NC(=O)[C@@H](CC)c2ccccc2)cc1` (stereo not given in full), for which the EC50 was determined as 145 nM.

Consider `CCCC(C)COc1ccc([C@@H](NC(=O)Cc2ccc(C#N)cc2)C(=O)OC)cc1` (stereo not given in full), for which the EC50 was more than 10000 nM.

Regarding `CCCC(C)COc1ccc([C@@H](NC(=O)Cc2cccc(F)c2)C(=O)OC)cc1` (stereo not given in full), the EC50 was 3910 nM.

For the molecule `CCCC(C)COc1ccc([C@@H](NC(=O)Cc2ccccc2F)C(=O)OC)cc1` (stereo not given in full), the EC50 turned out to be 7870 nM.

For `CCCC(C)COc1ccc([C@H](CO)NC(=O)CCCc2ccccc2)cc1` (stereo not given in full), the EC50 was found to be 1440 nM.

For the molecule `CCCC(C)COc1ccc([C@H](CN=[N+]=[N-])NC(=O)[C@@H](C)c2ccccc2)cc1` (stereo not given in full), the EC50 is 134 nM.

In the case of `CCCC(C)COc1ccc([C@H](CO)NC(=O)Cc2ccccc2)cc1` (stereo not given in full), the EC50 turned out to be 487 nM.

With `CCCC(C)COc1ccc([C@@H](NC(=O)Cc2ccc(OC)cc2)C(=O)OC)cc1` (stereo not given in full), the EC50 is 9570 nM.

Take `CCCC(C)COc1ccc([C@@H](NC(=O)[C@@H](C)c2ccccc2)C(=O)OC)cc1` (stereo not given in full): the EC50 stood at 538 nM.

As to `CCCC(C)COc1ccc([C@@H](NC(=O)Cc2ccc(F)cc2)C(=O)OC)cc1` (stereo not given in full), the EC50 amounted to 5860 nM.

Take `CCCC(C)COc1ccc([C@@H](NC(=O)[C@@H](CC)c2ccccc2)C(=O)OC)cc1` (stereo not given in full): the EC50 was 583 nM.

`CCCC(C)COc1ccc([C@@H](NC(=O)C(C)C2CCCCC2)C(=O)OC)cc1` (mixture of isomers): the EC50 was more than 10000 nM.

Regarding `CCCC(C)COc1ccc([C@@H](NC(=O)Cc2ccc(C)cc2)C(=O)OC)cc1` (stereo not given in full), the EC50 stood at 3700 nM.

For `CCCC(C)COc1ccc([C@@H](NC(=O)Cc2ccccc2)C(=O)OC)cc1` (stereo not given in full), the EC50 came out at 2630 nM.

On to `CCCC(C)COc1ccc([C@@H](NC(=O)[C@@H](C)c2ccccc2)C(=O)O)cc1` (stereo not given in full), for which the EC50 was more than 10000 nM.

Consider `CCCC(C)COc1ccc([C@H](CO)NC(=O)CCc2ccccc2)cc1` (stereo not given in full), for which the EC50 worked out at 345 nM.

For another experiment, the target named is T1, G protein-coupled receptor 88. Nature of the experiment: Agonist activity at PPLS-HA-tagged-GPR88 (unknown origin) expressed in CHO cells assessed as inhibition of forskolin-stimulated cAMP production at 1 uM measured after 30 mins by TR-FRET assay. It is filed as functional, cell-based. A digest of the protocol:
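Stable PPLS-HA-GPR88 CHO cells lifted with versene, 4,000 cells/well in HBSS with 5 mM HEPES, 0.1% BSA and 0.5 mM IBMX (pH 7.4). Single 1 μM test compound plus forskolin (300 nM at 4× final), 30 min at RT. Eu-cAMP tracer and ULight-anti-cAMP added, TR-FRET read (ex 337 nm) after 1 h at RT. Activity expressed as percentage of reference-agonist TR-FRET signal.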
In the case of `CCCC(C)COc1ccc([C@@H](NC(=O)[C@@H](C)c2ccccc2)C(=O)OC)cc1` (stereo not given in full), the agonist activity call is “Active”.

On to `CCCC(C)COc1ccc([C@@H](NC(=O)[C@H](C)c2ccccc2)C(=O)OC)cc1` (stereo not given in full), for which the agonist activity call was “Active”.

Consider `CCCC(C)COc1ccc([C@@H](NC(=O)[C@@H](CC)c2ccccc2)C(=O)OC)cc1` (stereo not given in full), for which the agonist activity call is “Active”.

`CCCC(C)COc1ccc([C@@H](NC(=O)Cc2ccccc2)C(=O)OC)cc1` (stereo not given in full): the agonist activity call was “Active”.
